# Key:
# [1] = Drug recovery in healthy human feces treated with [14C]GSK2251052 at 1500 mg, iv infusion for 1 hr as single dose after 120 hrs by HPLC method; assay type: ADME, organism-based; conditions: in vivo
# How it was run: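 Feces pooled over 0–120 h per subject by sample weight. About 1 g homogenate extracted twice with 4 volumes of acetonitrile:methanol:water:formic acid (50:25:25:1) under 20 min sonication. Extracts dried and reconstituted in water:methanol 90:10. Profiled by HPLC (Atlantis T3, ammonium acetate pH 4.5/methanol, 30°C) with fraction radiocounting and Orbitrap MS. Results given as % of dose, corrected for extraction recovery.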
# Plasma [2] = assay: AUC (0 to t) in plasma of healthy human treated with [14C]GSK2251052 at 1500 mg, iv infusion for 1 hr as single dose; assay type: ADME, organism-based; conditions: in vivo
# How it was run: (§1)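 Six fasted healthy men received 1500 mg [14C]GSK2251052 as a 1-h constant-rate i.v. infusion. K2EDTA plasma was sampled from predose to 72 h, with profiling samples added at 96, 144 and 336 h. Parent and M3 were measured by validated LC/MS/MS after methanol/formic acid precipitation with stable-label internal standards (range 5–10,000 ng/ml). Noncompartmental analysis used actual times, linear-up/log-down trapezoids and CL = dose/AUC(0-∞).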
# [3] = Drug recovery in healthy human feces treated with [14C]GSK2251052 at 1500 mg, iv infusion for 1 hr as single dose after 0 to 120 hrs by HPLC method; conditions: in vivo
# [4] = Drug metabolism assessed as purified ADH (unknown origin)-mediated compound formation treated with GSK2251052 at 50 to 500 uM by spectrophotometry in presence of NAD+; assay type: ADME; conditions: human, TDE = time-dependent effect
# Plasma [5] = assay: AUC (0 to infinity) in plasma of healthy human treated with [14C]GSK2251052 at 1500 mg, iv infusion for 1 hr as single dose; assay type: ADME, organism-based; set-up: dose 1500 mg, route intravenous, time infinity; conditions: in vivo; how it was run: as §1
# [6] = Drug recovery in cynomolgus monkey liver microsomes at pH 7.4 treated with [14C]GSK2251052 at 500 uM after 3 hrs by liquid scintillation counting in presence of NAD+; assay type: ADME, Macaca fascicularis; conditions: pH 7.4, 3 h
# Plasma [7] = assay: Tmax in plasma of healthy human treated with [14C]GSK2251052 at 1500 mg, iv infusion for 1 hr as single dose; assay type: ADME, organism-based; conditions: in vivo
# How it was run: (§2)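 Healthy men got a single 1500 mg [14C] dose by 1 h i.v. infusion. K2EDTA blood was sampled up to 336 h. Radioactivity in blood and plasma was measured by LSC, with AMS for plasma below LLQ. Parent and M3 were measured by LC/MS/MS (5–10,000 ng/ml range). Noncompartmental analysis used actual times, with t1/2 = ln2/λz and Tmax observed directly, timed from infusion start.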
# [8] = Drug recovery in cynomolgus monkey liver cytosol at pH 8.4 treated with in presence of NAD+ [14C]GSK2251052 at 500 uM after 3 hrs by liquid scintillation counting; assay type: ADME, Macaca fascicularis; conditions: pH 8.4, 3 h
# [9] = Drug recovery in cynomolgus monkey liver S9 fraction at pH 8.8 treated with [14C]GSK2251052 at 500 uM after 3 hrs by liquid scintillation counting in presence of NAD+; assay type: ADME, subcellular, Macaca fascicularis; conditions: s9, pH 8.8, 3 h
# Liver cytosol = assay: Drug metabolism in human liver cytosol assessed as compound formation treated with GSK2251052 at 50 to 500 uM after 3 hrs by spectrophotometry in presence of NAD+ and ADH inhibitor 4-MP; assay type: ADME
# Plasma [10] = assay: Cmax in plasma of healthy human treated with [14C]GSK2251052 at 1500 mg, iv infusion for 1 hr as single dose; assay type: ADME, organism-based; set-up: dose 1500 mg, route intravenous; conditions: in vivo; how it was run: as §1
# [11] = Drug metabolism in human liver cytosol assessed as ADH-mediated compound formation treated with GSK2251052 at 50 to 500 uM by spectrophotometry in presence of NAD+; assay type: ADME; conditions: TDE = time-dependent effect
# Plasma [12] = assay: Half life in plasma of healthy human treated with [14C]GSK2251052 at 1500 mg, iv infusion for 1 hr as single dose; assay type: ADME, organism-based; conditions: in vivo; how it was run: as §2
# [13] = Drug recovery in cynomolgus monkey liver S9 fraction at pH 7.4 treated with [14C]GSK2251052 at 500 uM after 3 hrs by liquid scintillation counting in presence of NAD+; assay type: ADME, subcellular, Macaca fascicularis; conditions: s9, pH 7.4, 3 h
# [14] = Drug recovery in cynomolgus monkey liver S9 fraction at pH 8.4 treated with [14C]GSK2251052 at 500 uM after 3 hrs by liquid scintillation counting in presence of NAD+; assay type: ADME, subcellular, Macaca fascicularis; conditions: s9, pH 8.4, 3 h
# [15] = Drug recovery in healthy human urine treated with [14C]GSK2251052 at 1500 mg, iv infusion for 1 hr as single dose after 120 to 336 hrs by HPLC method; assay type: ADME, organism-based; conditions: in vivo
# How it was run: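 Urine pooled by weight per subject over 0–120 h; 120–336 h pools from all subjects combined into one composite. Centrifuged at ~21,000g, then supernatant profiled by HPLC (Atlantis T3, ammonium acetate pH 4.5/methanol, 30°C) with radiochemical detection plus MS identification. Results are % of dose, corrected for centrifugation recovery measured by triplicate LSC.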
# [16] = Drug recovery in cynomolgus monkey liver cytosol at pH 7.4 treated with [14C]GSK2251052 at 500 uM after 3 hrs by liquid scintillation counting in presence of NAD+; assay type: ADME, Macaca fascicularis; conditions: pH 7.4, 3 h
Structure (SMILES),Drug recovery [1],AUCt (Plasma [2]),Drug recovery [3],Drug metabolism [4],AUC (Plasma [5]),Drug recovery [6],Tmax (Plasma [7]),Drug recovery [8],Drug recovery [9],Drug metabolism (Liver cytosol),Cmax (Plasma [10]),Drug metabolism [11],t1/2 (Plasma [12]),Drug recovery [13],Drug recovery [14],Drug recovery ([15]; in the assay text read “0 to 120 hrs” for “120 to 336 hrs”),Drug recovery [16],Drug recovery ([15]; BLD = below limit of detection)
Cl.NC[C@H]1OB(O)c2c(OCCC(=O)O)cccc21,3.3%,101 µg·h/mL,3.3%,tde,103 µg·h/mL,2.5%,7 h,0.9%,4.3%,metabolite_not_detected,1770 ng/mL,tde,77.3 h,7.7%,6.7%,43.8%,1.7%,
CC(=O)NC[C@H]1OB(O)c2c(OCCC(=O)O)cccc21,,,,,,,,,,,,,,,,,,BLD

# Source: ChEMBL document CHEMBL3526029, “Disposition and metabolism of GSK2251052 in humans: a novel boron-containing antibiotic” (Drug Metab Dispos, 2013)
